Measurements taken from the RNAGym collection of RNA variant scans (doi:10.1126/science.aae0568).
Variants at the floor of the assay were thinned out.

B1: tRNA (parent)
chain: GUUCCGUUGGCGUAAUGGUAACGCGUCUCCCUCCUAAGGAGAAGACUGCGGGUUCGAGUCCCGUACGGAACG

Variants of: B1
Test: yeast fitness relative to wild type (ratio to wild type); higher = fitter; tRNA-Arg(CCU), competitive growth, 37 C, YPD
How it was run: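 Variants of the tRNA-Arg(CCU) gene, chemically synthesised with a 3% per-site mutation rate at 69 sites, were placed at the native genomic locus in Saccharomyces cerevisiae. The pooled strains were competed in YPD at 37°C for 24 hours in six parallel replicates. Gene amplicons from the start population and from each end population were read by 100-nucleotide paired-end sequencing. Darwinian fitness relative to wild type came from changes in genotype frequencies; genotypes needed ≥ 100 starting reads, and estimates < 0.5 were set to 0.5.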
Variant GUUCCGCUGGCGUAAUGGUAACGAGUCUCCCUCCUAAGGAGAAGACUGCGGGUUCGAGUCUCGUACGGAACG has a yeast fitness of 0.543. With GUUCCGCUGGCGUAAUGGUAACGGGUCUCCCUCCUAAGGAGAAGACUGCGGGUUCGAGUCCCGUCCGGAACG the yeast fitness was at most 0.5. Variant GUUCCGCUGGCGUAAUGGUAACGGGUCUCCAUCCUAAGGAGAAGACUGCGGGUUCGAGUCCCGUACGGAACG has a yeast fitness of at most 0.5. Work on GUUCCGCUGGCGUAAUGGUAACGUGUCUCGCUCCUAAGGAGAAGCCUGCGGGUUCGAGUCGCGUACGGAACG yielded a yeast fitness of at most 0.5. Variant GUUCCGCUGGCGUAAUGGUAACGUGUCUCCCUCCUAAGGAGAAGACUGCGGGUACGAGUCCCGUACGGAACG has a yeast fitness of at most 0.5. With GUUCCGCUGGCGUAAUGGUAACGCGUAUCCCUCCUAAGGAGAAGACUGCGGGUUCGAGUCCCGUACGGAACG the yeast fitness was 0.894. GUUCCGCUGGCGUAAUGGUAACGCGUAUCCCUCCUAAGGAGAAGACUGCGGGUUCGAGUCCCGGACGGAACG gave a yeast fitness of at most 0.5. GUUCCGCUGGCGUAAUGGUAACGCGUGUCCCUCCUAAGGAGAAGACUGCGGGUUCGAGUCCCGUACGGAACG showed a yeast fitness of 0.696. GUUCCGCUGGCGUAAUGGUAACGCGUUUCCCUCCUAAGGAGAAGUCUGCGGGUUCGAGUCCCGUAUGGAACG gave a yeast fitness of 0.617. With GUUCCGCUGGCGUAAUGGUAACGCGUUUACCUCCUAAGGAGAAGACUGCGGGUUCGACUCCCGUACGGAACG the yeast fitness was at most 0.5. GUUCCGCUGGCGUAAUGGUAACGCGUUUCCCUGGUAAGGAGAAAACUGCAGAUUCGAGUCCCGUACGGAACG gave a yeast fitness of at most 0.5. For GUUCCGCUGGCGUAAUGGUAACGCGUCUGCCUCCUAAGGAGAAGCCUGCGGGUUCGAGUCCGGUCCGGAACG, the yeast fitness was at most 0.5. Work on GUUCCGCUGGCGUAAUGGUAACGCGUCUGCCUCCUAAGGAGAAGACUGUGGGUUCGAGUCCCGUACGGAACG yielded a yeast fitness of 0.712. With GUUCCGCUGGCGUAAUGGUAACGCGUCUUCCUCCUAAGGAGAAGAUUGCGGGUUCGAGUCCCGUUCGGAACG the yeast fitness was at most 0.5. Work on GUUCCGCUGGCGUAAUGGUAACGCGUCUCACUCCUAAGGAGAAGACUGCGGGUUCGAGUACCGUACGGAACG yielded a yeast fitness of at most 0.5. With GUUCCGCUGGCGUAAUGGUAACGCGUCUCGCUCCUAAGGAGAAGACUGCGGGUUCGACUCCCGUAUGGAACG the yeast fitness was at most 0.5. In the case of GUUCCGCUGGCGUAAUGGUAACGCGUCUCUCUCCUAGGGAGAAGAUUGCGGCUUCGAGUCCGGUACGGACCG, the yeast fitness is reported as at most 0.5. GUUCCGCUGGCGUAAUGGUAACGCGUCUCUCUCCUAAGGAGAAGACUGCGGGUUCGAGUCCCGUAGGGAACG gave a yeast fitness of at most 0.5. GUUCCGCUGGCGUAAUGGUAACGCGUCUCCGUCCUAAGGAGAAGACUGCGGGUUCGAGUCCCGUUCGGAACG showed a yeast fitness of 0.664. In the case of GUUCCGCUGGCGUAAUGGUAACGCGUCUCCGUCUUAAGGAGAAGACUGCGGGUUUGAAUCUCGUACGGAACG, the yeast fitness is reported as 0.666. Work on GUUCCGCUGGCGUAAUGGUAACGCGUCUCCGUCUUAAGGAGAAGACUGCGGGUUUGAAUCUCGUACGCAACG yielded a yeast fitness of at most 0.5. GUUCCGCUGGCGUAAUGGUAACGCGUCUCCGUCCUAAGGAAAAGACUGCGGCUUCGAGUUCGGUAGGGAACG gave a yeast fitness of at most 0.5. Work on GUUCCGCUGGCGUAAUGGUAACGCGUCUCCUUCCUUAGGAGACGACUGCGGGUUGGAGUCCCGUACGGAACG yielded a yeast fitness of 0.539. GUUCCGCUGGCGUAAUGGUAACGCGUCUCCUUCCUAAGGAGAAGACUGCGGAUUCGAGUCCCGUACGGAACG showed a yeast fitness of at most 0.5. GUUCCGCUGGCGUAAUGGUAACGCGUCUCCUGCCUAAGGAGAAGACUGCGGGUUCGAGUCCCGUACGGAACG showed a yeast fitness of 0.542. With GUUCCGCUGGCGUAAUGGUAACGCGUCUCCCUACUAAGGAGAAGACUGAGGGUUCGAGUCCCGUACGGAACG the yeast fitness was at most 0.5. In the case of GUUCCGCUGGCGUAAUGGUAACGCGUCUCCCUACUAAGGAGAAGACUGCGGGUUCGACUCCCGUACAGAACG, the yeast fitness is reported as 0.602. Variant GUUCCGCUGGCGUAAUGGUAACGCGUCUCCCUGCUAAGGAGAAGACUGCGGGUUCGAGUCCCGUACGGAGCG has a yeast fitness of 0.57. Work on GUUCCGCUGGCGUAAUGGUAACGCGUCUCCCUGCUAAGGAGAAGACUGCGGGUUCGAGCCCCGUACGGAACG yielded a yeast fitness of 0.59. GUUCCGCUGGCGUAAUGGUAACGCGUCUCCCUUCUAAGGAGAAGACUGCGGGUUCGAGUCCCGUACGGAACG gave a yeast fitness of 0.713. In the case of GUUCCGCUGGCGUAAUGGUAACGCGUCUCCCUUCUAAGGAGAAGACUGUGGGUUCGAGUCCCGUACGGAUCG, the yeast fitness is reported as at most 0.5. In the case of GUUCCGCUGGCGUAAUGGUAACGCGUCUCCCUUCUAAGGAGAAGACUGUGGGCUCGAGUCCCGUACGGAACG, the yeast fitness is reported as 0.539. GUUCCGCUGGCGUAAUGGUAACGCGUCUCCCUUCUAAGGAGAAGACUGCGGGCUCGAGUCCCGUACGGAACG showed a yeast fitness of 0.599. GUUCCGCUGGCGUAAUGGUAACGCGUCUCCCUCGUUUGGAGAAGACUGCGGGUUCGAGUCCCGUACGGAACG showed a yeast fitness of at most 0.5. With GUUCCGCUGGCGUAAUGGUAACGCGUCUCCCUCGUAAGCAGGAGAGUGCGGGUUCGAGUCGCGUACGGAACG the yeast fitness was 0.538. GUUCCGCUGGCGUAAUGGUAACGCGUCUCCCUCUUAAGGAGAAGACUGCGGGUUCGAGUCCCGUACGGAACG showed a yeast fitness of 0.699. Variant GUUCCGCUGGCGUAAUGGUAACGCGUCUCCCUCUUAAGGAGAAGACUGCGGGUUAGAGUCCCGUGCGGAACG has a yeast fitness of at most 0.5.
